In ChEMBL document CHEMBL2176891, “Structural investigation of anti-Trypanosoma cruzi 2-iminothiazolidin-4-ones allows the identification of agents with efficacy in infected mice” (J Med Chem, 2012):
Activity calls are given as the source filed them. No cut-off for these calls is given here.

How the values were obtained:
[1] = Cytotoxicity against BALB/c mouse splenocytes assessed as highest nontoxic concentration by measuring [3H]-thymidine incorporation after 24 hrs by beta-radiation counting; format: cell-based, Splenocyte; settings: mouse, splenocytes, read-out: Activity
In short: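 BALB/c splenocytes, 5 × 10⁶ cells/well in RPMI-1640 with 10% FBS. Compound in DMSO at 1.0, 10 and 100 μg/mL or more, triplicate; untreated and saponin controls. 24 h at 37 °C, 5% CO₂. 1.0 μCi ³H-thymidine added, incorporation read by β-counting as % of untreated. Highest nontoxic concentration estimated.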

[2] = molecular target: Cruzipain (Trypanosoma cruzi) (UniProt P25779); test: Inhibition of Trypanosoma cruzi recombinant cruzain using Z-FR-AMC as substrate at 20 uM preincubated for 10 mins before substrate addition
Trypanosoma cruzi [3] = test: Antitrypanosomal activity against trypomastigotes of Trypanosoma cruzi Y infected in LLC-MK2 cells assessed as parasite motility after 24 hrs; format: functional, organism-based; settings: LLC-MK2, 24 h
In short: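 Y strain bloodstream trypomastigotes taken from LLC-MK2 culture supernatant, 4 × 10⁵ cells/well. Five compound concentrations (DMSO), triplicate, 24 h at 37 °C, 5% CO₂. Viable parasites judged by motility in a Neubauer chamber. Inhibition calculated relative to untreated culture; IC50 by nonlinear regression.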

Trypanosoma cruzi [4] = test: Antitrypanosomal activity against epimastigotes of Trypanosoma cruzi Y in axenic culture assessed as parasite motility after 11 days; settings: 264 h
Trypanosoma cruzi [5] = test: Antitrypanosomal activity against trypomastigotes of Trypanosoma cruzi Y infected in mouse peritoneal macrophages assessed as reduction of intracellular parasite level at 10 uM after 4 days; format: functional, organism-based
In short: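 Peritoneal exudate macrophages, 2 × 10⁵/well on coverslips, infected with Y strain trypomastigotes at 10 parasites per macrophage for 2 h, then washed. Compound in DMSO added for 6 h, medium replaced, culture continued 4 days. After methanol fixation and Giemsa staining, 100 cells per slide counted for % infected macrophages and amastigotes per cell. IC50 based on % infected cells versus untreated.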

[6] = molecular target: Cruzipain (Trypanosoma cruzi) (UniProt P25779); test: Inhibition of Trypanosoma cruzi recombinant cruzain using Z-FR-AMC as substrate at 100 uM preincubated for 10 mins before substrate addition
In short: (§1)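 Recombinant cruzain preincubated 10 min at room temperature with compound (DMSO) in phosphate buffer containing EDTA, 100 mM NaCl and DTT. Z-FR-AMC then added; final 0.5 nM enzyme and 2 μM substrate. Fluorescence read at 1, 5 and 10 min; % inhibition versus no-inhibitor control. Single-point values are triplicate means; IC50 by nonlinear regression from multiple concentrations. Some runs used 0.01% Triton X-100.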

Cathepsin S = Cathepsin S (Homo sapiens, UniProt P25774); test: Inhibition of recombinant cathepsin S using ZFR-pNA as substrate preincubated for 45 mins
In short: (§2)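 Recombinant cathepsin L or S activated with 1 mM DTT in 0.1 M acetate pH 5.5. Preincubated 45 min at room temperature with compound in phosphate buffer with 0.1% BSA, 1 mM EDTA and 0.001% Tween. Z-FR-pNA added, reaction 5 min; final 30 nM enzyme and 5.0 μM substrate. Triplicate runs; IC50 from at least seven concentrations.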

Procathepsin L [7] = molecular target: T1, Procathepsin L (Homo sapiens, UniProt P07711); test: Inhibition of recombinant cathepsin L using ZFR-pNA as substrate at 100 uM preincubated for 45 mins; in short: as §2
Target sequence in this assay (P07711 114-333 limits assumed): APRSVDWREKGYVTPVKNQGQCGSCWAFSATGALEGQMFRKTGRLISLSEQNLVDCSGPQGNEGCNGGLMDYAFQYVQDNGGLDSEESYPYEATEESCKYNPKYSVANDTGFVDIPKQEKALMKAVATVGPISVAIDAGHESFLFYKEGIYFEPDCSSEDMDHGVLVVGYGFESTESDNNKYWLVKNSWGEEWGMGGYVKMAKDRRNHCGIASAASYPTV

Procathepsin L [8] = molecular target: T1, Procathepsin L; test: Inhibition of recombinant cathepsin L using ZFR-pNA as substrate preincubated for 45 mins; in short: as §2
Target sequence in this assay (P07711 whole entry): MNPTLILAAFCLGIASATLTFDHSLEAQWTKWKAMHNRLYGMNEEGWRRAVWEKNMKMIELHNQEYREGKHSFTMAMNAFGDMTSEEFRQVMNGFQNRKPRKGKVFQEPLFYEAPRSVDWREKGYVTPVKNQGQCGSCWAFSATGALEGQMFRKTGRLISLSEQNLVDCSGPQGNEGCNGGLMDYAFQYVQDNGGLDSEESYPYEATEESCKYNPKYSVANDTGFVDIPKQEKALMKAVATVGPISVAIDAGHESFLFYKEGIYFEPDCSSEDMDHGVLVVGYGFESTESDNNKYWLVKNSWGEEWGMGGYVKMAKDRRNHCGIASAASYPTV

Cruzipain = Cruzipain (Trypanosoma cruzi, UniProt P25779); test: Inhibition of Trypanosoma cruzi recombinant cruzain using Z-FR-AMC as substrate preincubated for 10 mins before substrate addition; in short: as §1
Trypanosoma cruzi [9] = test: Inhibition of trypomastigotes of Trypanosoma cruzi Y invasion to mouse peritoneal macrophages at 50 uM […]; format: functional, organism-based
[10] = Solubility of the compound in 0.1 M sodium acetate pH 5.5; format: physicochemical; settings: buffer
[11] = molecular target: Cruzipain (Trypanosoma cruzi) (UniProt P25779); test: Inhibition of Trypanosoma cruzi recombinant cruzain using Z-FR-AMC as substrate at 20 uM preincubated for 10 mins before substrate addition in presence of 0.01% of Triton X-100; in short: as §1

Cruzipain, sequence (P25779 whole entry): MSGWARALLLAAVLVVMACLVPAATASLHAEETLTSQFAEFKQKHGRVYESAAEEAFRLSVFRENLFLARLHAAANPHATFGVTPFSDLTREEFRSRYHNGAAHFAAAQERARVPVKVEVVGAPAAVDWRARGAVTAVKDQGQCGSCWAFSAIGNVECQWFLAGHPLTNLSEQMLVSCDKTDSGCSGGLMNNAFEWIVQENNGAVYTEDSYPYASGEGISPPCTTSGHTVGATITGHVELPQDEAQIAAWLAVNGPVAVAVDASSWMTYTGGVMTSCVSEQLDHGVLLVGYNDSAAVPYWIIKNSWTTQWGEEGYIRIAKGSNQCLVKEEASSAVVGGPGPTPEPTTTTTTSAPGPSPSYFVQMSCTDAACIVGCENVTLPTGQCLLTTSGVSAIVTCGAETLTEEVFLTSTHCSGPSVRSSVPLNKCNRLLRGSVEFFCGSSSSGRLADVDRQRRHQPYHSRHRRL
Cruzipain (Trypanosoma cruzi), sequence (P25779 123-467 limits assumed): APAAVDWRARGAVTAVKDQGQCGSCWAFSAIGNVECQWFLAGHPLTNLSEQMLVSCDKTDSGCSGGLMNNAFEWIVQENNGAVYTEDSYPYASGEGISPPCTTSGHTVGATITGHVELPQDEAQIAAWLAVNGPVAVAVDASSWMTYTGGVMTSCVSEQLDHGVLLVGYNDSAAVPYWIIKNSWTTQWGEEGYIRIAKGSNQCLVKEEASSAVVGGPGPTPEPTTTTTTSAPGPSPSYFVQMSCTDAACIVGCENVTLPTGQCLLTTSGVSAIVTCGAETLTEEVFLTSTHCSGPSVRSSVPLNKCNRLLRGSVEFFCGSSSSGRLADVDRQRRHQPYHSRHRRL
Cathepsin S, sequence (P25774 whole entry): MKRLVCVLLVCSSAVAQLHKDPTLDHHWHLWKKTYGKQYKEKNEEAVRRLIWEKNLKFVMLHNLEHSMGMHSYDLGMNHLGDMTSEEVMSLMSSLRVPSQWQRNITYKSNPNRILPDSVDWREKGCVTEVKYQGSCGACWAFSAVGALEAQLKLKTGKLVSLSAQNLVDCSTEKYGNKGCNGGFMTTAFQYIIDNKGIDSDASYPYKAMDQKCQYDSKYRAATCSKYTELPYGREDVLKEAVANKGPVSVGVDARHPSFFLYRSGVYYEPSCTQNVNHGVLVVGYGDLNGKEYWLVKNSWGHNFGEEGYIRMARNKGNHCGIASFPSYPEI

inhibition [2]	IC50 (Trypanosoma cruzi [3]) [µM]	IC50 (Trypanosoma cruzi [4]) [µM]	SMILES	MNTC at 24 h [1] [µg/mL]	also measured
inactive	17.8	14.9	COc1ccc(-c2csc(N/N=C(\C)COc3ccccc3)n2)cc1	100	–
inactive	11.5	41.3	C/C(COc1ccccc1)=N\Nc1nc(-c2ccc(F)cc2)cs1	> 100	–
13%	–	57.1	C/C(COc1ccccc1)=N\Nc1nc(-c2ccc(Cl)cc2)cs1	100	–
25%	–	49.8	C/C(COc1ccccc1)=N\Nc1nc(-c2ccc(Br)cc2)cs1	100	–
inactive	5.7	1.9	C/C(COc1ccccc1)=N\Nc1nc(-c2ccc([N+](=O)[O-])cc2)cs1	100	Activity (Trypanosoma cruzi [5]): Active
inactive	3.8	4	C/C(COc1ccccc1)=N\Nc1nc(-c2cccc([N+](=O)[O-])c2)cs1	100	–
20%	17	19	C/C(COc1ccccc1)=N\Nc1nc(-c2ccc(Cl)c(Cl)c2)cs1	25	–
40%	17	42.2	C/C(COc1ccccc1)=N\Nc1nc(-c2ccc(Cl)cc2Cl)cs1	< 1	–
inactive	–	–	C/C(COc1ccccc1)=N\Nc1nc(-c2ccc(Cl)c(Cl)c2Cl)cs1	> 1	–
inactive	–	–	C/C(COc1ccccc1)=N\Nc1nc(-c2ccc(C(C)(C)C)cc2)cs1	50	–
inactive	36.4	83	C/C(COc1ccccc1)=N\Nc1nc(-c2ccc3ccccc3c2)cs1	> 100	–
–	17.7	–	C/C(COc1ccccc1)=N\Nc1nc(-c2ccco2)cs1	> 100	inhibition [6]: 4.7%
–	37.6	16.6	C/C(COc1ccccc1)=N\Nc1nc(-c2cccs2)cs1	50	inhibition [6]: 30%
inactive	175	25.6	C/C(COc1ccccc1)=N\N=c1\scc(-c2ccccc2)n1C	10	–
inactive	61.1	2.6	C/C(COc1ccccc1)=N\N=c1\scc(-c2ccccc2)n1-c1ccccc1	> 100	–
66%	18	25.8	C/C(COc1ccccc1)=N\N=C1\SCC(=O)N1c1ccccc1	> 100	IC50 (Cathepsin S): > 100 µM; inhibition (Procathepsin L [7]): 0%; IC50 (Procathepsin L [8]): > 100 µM; IC50 (Cruzipain; read-out: IC50): 10.2 µM
inactive	34.8	11.8	C/C(COc1ccccc1)=N\Nc1nc(-c2ccccn2)cs1	100	–
inactive	12.3	20.5	C/C(COc1ccccc1)=N\Nc1nc(-c2cccnc2)cs1	100	–
–	3.9	4	C/C(COc1ccccc1)=N\Nc1nc(-c2ccncc2)cs1	100	inhibition (Trypanosoma cruzi [9]): inactive; inhibition [6]: 13.3%; Activity (Trypanosoma cruzi [5]): inactive

inhibition [2]	IC50 (Trypanosoma cruzi [3]) [µM]	IC50 (Trypanosoma cruzi [4]) [µM]	SMILES	MNTC at 24 h [1] [µg/mL]	also measured
inactive	49.7	67	C/C(COc1ccccc1)=N\Nc1nc(-c2ccc(C)cc2)cs1	100	–
0%	–	–	C/C(COc1ccccc1)=N\N=C1\SCC(=O)N1C	> 100	IC50 (Cruzipain): ND(Insoluble)
–	–	–	C[C@@H]1[C@H](O)[C@@H](C)/C=C/C=C/C=C/C=C/C=C/C=C/C=C/[C@H](O[C@@H]2O[C@H](C)[C@@H](O)[C@H](N)[C@@H]2O)C[C@@H]2O[C@](O)(C[C@@H](O)C[C@@H](O)[C@H](O)CC[C@@H](O)C[C@@H](O)CC(=O)O[C@H]1C)C[C@H](O)[C@H]2C(=O)O	–	inhibition (Trypanosoma cruzi [9]): Active
27%	18	12	C/C(COc1ccccc1)=N\N=C1\SC(c2ccccc2)C(=O)N1C (racemic)	> 100	solubility [10]: Insoluble; IC50 (Cruzipain): ND(Insoluble)
50%	29	31.8	C/C(COc1ccccc1)=N\N=C1\SC(C)C(=O)N1c1ccccc1 (racemic)	100	inhibition (Procathepsin L [7]): 0%; Activity (Trypanosoma cruzi [5]): Active; IC50 (Cruzipain; read-out: IC50): 10.8 µM
66%	5.8	11.1	CCC1S/C(=N/N=C(\C)COc2ccccc2)N(c2ccccc2)C1=O (racemic)	100	IC50 (Cathepsin S): > 100 µM; inhibition (Procathepsin L [7]): 4%; IC50 (Procathepsin L [8]): > 100 µM; Activity (Trypanosoma cruzi [5]): Active; inhibition [11]: 64%; IC50 (Cruzipain; read-out: IC50): 9.5 µM
43%	11.1	15.6	C/C(COc1ccccc1)=N\N=C1\SC(c2ccccc2)C(=O)N1c1ccccc1 (racemic)	> 100	solubility [10]: Insoluble; inhibition (Procathepsin L [7]): 15%; IC50 (Cruzipain): ND(Insoluble)
72%	11.2	4.2	C/C(COc1ccccc1)=N\N=C1\SC(c2ccccc2)C(=S)N1c1ccccc1 (racemic)	100	inhibition (Procathepsin L [7]): 89%; IC50 (Procathepsin L [8]): 10.8 µM; inhibition [11]: 79%; IC50 (Cruzipain; read-out: IC50): 7 µM
48%	31.5	26.1	CCC1S/C(=N/N=C(\C)COc2ccccc2)NC1=S (racemic)	25	inhibition (Procathepsin L [7]): 81%; IC50 (Procathepsin L [8]): 13.8 µM; IC50 (Cruzipain; read-out: IC50): 18.7 µM
65%	19.9	15	CCC1S/C(=N/N=C(\C)COc2ccccc2)N(c2ccc(C)cc2)C1=O (racemic)	100	IC50 (Cruzipain; read-out: IC50): 11.8 µM
71%	9	6.8	CCC1S/C(=N/N=C(\C)COc2ccccc2)N(c2ccc(OC)cc2)C1=O (racemic)	100	IC50 (Cruzipain; read-out: IC50): 8.7 µM
10%	–	–	CCC1S/C(=N/N=C(\C)COc2ccccc2)N(C2CCCCC2)C1=O (racemic)	> 100	–
3%	–	–	C/C(COc1ccccc1)=N\N=C1/NC(=O)C(C)S1 (racemic)	> 100	inhibition (Procathepsin L [7]): 0%
5%	–	–	CCC1S/C(=N/N=C(\C)COc2ccccc2)NC1=O (racemic)	> 100	inhibition (Procathepsin L [7]): 5%
60.8%	16.8	12.2	C/C(COc1ccccc1)=N\N=C1/NC(=O)C(C(C)C)S1 (racemic)	> 100	inhibition (Procathepsin L [7]): 11%; IC50 (Cruzipain; read-out: IC50): 18.9 µM
63%	18.7	34.8	C/C(COc1ccccc1)=N\N=C1/NC(=O)C(c2ccccc2)S1 (racemic)	25	solubility [10]: Insoluble; inhibition [6]: 63%
0%	–	–	C/C(COc1ccccc1)=N\N=C1\SC(C)C(=O)N1C (racemic)	25	–
50%	–	–	CCC1S/C(=N/N=C(\C)COc2ccccc2)N(C)C1=O (racemic)	> 100	IC50 (Cathepsin S): > 100 µM; inhibition (Procathepsin L [7]): 6%; IC50 (Procathepsin L [8]): > 100 µM; IC50 (Cruzipain; read-out: IC50): 31.9 µM
81%	10.7	14	C/C(COc1ccccc1)=N\N=C1\SC(C(C)C)C(=O)N1C (racemic)	> 100	IC50 (Cathepsin S): > 100 µM; inhibition (Procathepsin L [7]): 0%; IC50 (Procathepsin L [8]): > 100 µM; IC50 (Cruzipain; read-out: IC50): 8 µM

SMILES	inhibition [2]	IC50 (Trypanosoma cruzi [3]) [µM]	IC50 (Trypanosoma cruzi [4]) [µM]	MNTC at 24 h [1] [µg/mL]	also measured
CC1CS(=O)(=O)CCN1/N=C/c1ccc([N+](=O)[O-])o1 (stereo not drawn) [NIFURTIMOX]	–	2.7	1.9	1	–
